Results from ChEMBL document CHEMBL1155664, “New carbazole alkaloids from Clausena anisata with antitumor promoting activity” (J Nat Prod, 2000).

Test system: not listed separately
Test: Cytotoxicity against human Raji cells assessed as cell viability at 16 nmol by trypan blue assay
Assay type: cell-based
Conditions: read-out: Activity
How it was run: (§1)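 Raji cells treated with compound together with TPA (32 pmol, 20 ng/mL) at mole ratios to TPA of 10, 100, 500 or 1000 (0.32, 3.2, 16, 32 nmol). Viability determined by trypan blue staining 2 days after treatment. At least 60% viability is needed for the EBV-EA result to be valid.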

| Structure (SMILES) | viability at 16 nmol |
| --- | --- |
| COC(=O)c1ccc2[nH]c3ccccc3c2c1 | > 80% |
| C=C(C)C1Cc2c(cc(O)c3[nH]c4ccccc4c23)C(=O)O1 (configuration not stated) [CLAUSAMINE A] | 70% |
| C=C(C)C1Cc2c(cc(OC)c3[nH]c4ccccc4c23)C(=O)O1 (configuration not stated) [CLAUSAMINE B] | 70% |
| COc1cc2c(c3c1[nH]c1ccccc13)CC(C(C)(C)O)OC2=O (configuration not stated) [CLAUSAMINE C] | 70% |
| COC(=O)c1cc(OC)c2[nH]c3ccccc3c2c1CC=C(C)C [CLAUSAMINE] | 70% |
| COC(=O)c1cc(O)c2[nH]c3ccccc3c2c1 [CLAUSINE E] | > 80% |
| COC(=O)c1cc(O)c2[nH]c3ccccc3c2c1CC=C(C)C [CLAUSINE F] | > 80% |
| COc1cc(C=O)c(CC=C(C)C)c2c1[nH]c1ccccc12 [EKEBERGININE] | > 80% |
| O=Cc1cc(O)c2[nH]c3ccccc3c2c1 [O-DEMETHYLMURRAYANINE] | > 80% |

Test system: Raji
Test: Inhibition of 12-O-tetradecanoylphorbol-13-acetate-induced EBV-early antigen activation in human Raji cells assessed as EA activation at 16 nmol relative to 12-O-tetradecanoylphorbol-13-acetate
Assay type: cell-based
Parameters: scale not given: the % may be the effect or the level left
Conditions: human gammaherpesvirus 4
How it was run: (§2)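 Raji cells induced with TPA (32 pmol = 20 ng/mL) plus compound at 10, 100, 500 or 1000 mol ratio/TPA (0.32, 3.2, 16, 32 nmol). EBV early antigen activation expressed as % of the TPA-only positive control (100%), given with S.D. Results count only where Raji viability stays at or above 60% at 2 days.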

| Structure (SMILES) | Activity |
| --- | --- |
| COC(=O)c1ccc2[nH]c3ccccc3c2c1 | 46.3% |
| C=C(C)C1Cc2c(cc(O)c3[nH]c4ccccc4c23)C(=O)O1 (configuration not stated) [CLAUSAMINE A] | 28.3% |
| C=C(C)C1Cc2c(cc(OC)c3[nH]c4ccccc4c23)C(=O)O1 (configuration not stated) [CLAUSAMINE B] | 39.2% |
| COc1cc2c(c3c1[nH]c1ccccc13)CC(C(C)(C)O)OC2=O (configuration not stated) [CLAUSAMINE C] | 27.2% |
| COC(=O)c1cc(OC)c2[nH]c3ccccc3c2c1CC=C(C)C [CLAUSAMINE] | 34.2% |
| COC(=O)c1cc(O)c2[nH]c3ccccc3c2c1 [CLAUSINE E] | 42.4% |
| COC(=O)c1cc(O)c2[nH]c3ccccc3c2c1CC=C(C)C [CLAUSINE F] | 37.5% |
| COc1cc(C=O)c(CC=C(C)C)c2c1[nH]c1ccccc12 [EKEBERGININE] | 22.4% |
| O=Cc1cc(O)c2[nH]c3ccccc3c2c1 [O-DEMETHYLMURRAYANINE] | 40.3% |

Test system: Raji
Test: Inhibition of 12-O-tetradecanoylphorbol-13-acetate-induced EBV-early antigen activation in human Raji cells assessed as EA activation at 0.32 nmol relative to 12-O-tetradecanoylphorbol-13-acetate
Assay type: cell-based
Parameters: scale not given: the % may be the effect or the level left
Conditions: human gammaherpesvirus 4
How it was run: as §2

| Structure (SMILES) | Activity |
| --- | --- |
| COC(=O)c1ccc2[nH]c3ccccc3c2c1 | 100% |
| C=C(C)C1Cc2c(cc(O)c3[nH]c4ccccc4c23)C(=O)O1 (configuration not stated) [CLAUSAMINE A] | 95.5% |
| C=C(C)C1Cc2c(cc(OC)c3[nH]c4ccccc4c23)C(=O)O1 (configuration not stated) [CLAUSAMINE B] | 100% |
| COc1cc2c(c3c1[nH]c1ccccc13)CC(C(C)(C)O)OC2=O (configuration not stated) [CLAUSAMINE C] | 92.3% |
| COC(=O)c1cc(OC)c2[nH]c3ccccc3c2c1CC=C(C)C [CLAUSAMINE] | 92.3% |
| COC(=O)c1cc(O)c2[nH]c3ccccc3c2c1 [CLAUSINE E] | 100% |
| COC(=O)c1cc(O)c2[nH]c3ccccc3c2c1CC=C(C)C [CLAUSINE F] | 94.6% |
| COc1cc(C=O)c(CC=C(C)C)c2c1[nH]c1ccccc12 [EKEBERGININE] | 90.3% |
| O=Cc1cc(O)c2[nH]c3ccccc3c2c1 [O-DEMETHYLMURRAYANINE] | 100% |

Test system: Raji
Test: Inhibition of 12-O-tetradecanoylphorbol-13-acetate-induced EBV-early antigen activation in human Raji cells assessed as EA activation at 3.2 nmol relative to 12-O-tetradecanoylphorbol-13-acetate
Assay type: cell-based
Parameters: scale not given: the % may be the effect or the level left
Conditions: human gammaherpesvirus 4
How it was run: as §2

| Structure (SMILES) | Activity |
| --- | --- |
| COC(=O)c1ccc2[nH]c3ccccc3c2c1 | 81.4% |
| C=C(C)C1Cc2c(cc(O)c3[nH]c4ccccc4c23)C(=O)O1 (configuration not stated) [CLAUSAMINE A] | 73.7% |
| C=C(C)C1Cc2c(cc(OC)c3[nH]c4ccccc4c23)C(=O)O1 (configuration not stated) [CLAUSAMINE B] | 78.2% |
| COc1cc2c(c3c1[nH]c1ccccc13)CC(C(C)(C)O)OC2=O (configuration not stated) [CLAUSAMINE C] | 72% |
| COC(=O)c1cc(OC)c2[nH]c3ccccc3c2c1CC=C(C)C [CLAUSAMINE] | 66% |
| COC(=O)c1cc(O)c2[nH]c3ccccc3c2c1 [CLAUSINE E] | 74.6% |
| COC(=O)c1cc(O)c2[nH]c3ccccc3c2c1CC=C(C)C [CLAUSINE F] | 69.8% |
| COc1cc(C=O)c(CC=C(C)C)c2c1[nH]c1ccccc12 [EKEBERGININE] | 63.5% |
| O=Cc1cc(O)c2[nH]c3ccccc3c2c1 [O-DEMETHYLMURRAYANINE] | 69.4% |

Test system: not listed separately
Test: Cytotoxicity against human Raji cells assessed as cell viability at 0.32 nmol by trypan blue assay
Assay type: cell-based
Conditions: read-out: Activity
How it was run: as §1

| Structure (SMILES) | viability at 0.32 nmol |
| --- | --- |
| COC(=O)c1ccc2[nH]c3ccccc3c2c1 | > 80% |
| C=C(C)C1Cc2c(cc(O)c3[nH]c4ccccc4c23)C(=O)O1 (configuration not stated) [CLAUSAMINE A] | > 80% |
| C=C(C)C1Cc2c(cc(OC)c3[nH]c4ccccc4c23)C(=O)O1 (configuration not stated) [CLAUSAMINE B] | > 80% |
| COc1cc2c(c3c1[nH]c1ccccc13)CC(C(C)(C)O)OC2=O (configuration not stated) [CLAUSAMINE C] | > 80% |
| COC(=O)c1cc(OC)c2[nH]c3ccccc3c2c1CC=C(C)C [CLAUSAMINE] | > 80% |
| COC(=O)c1cc(O)c2[nH]c3ccccc3c2c1 [CLAUSINE E] | > 80% |
| COC(=O)c1cc(O)c2[nH]c3ccccc3c2c1CC=C(C)C [CLAUSINE F] | > 80% |
| COc1cc(C=O)c(CC=C(C)C)c2c1[nH]c1ccccc12 [EKEBERGININE] | > 80% |
| O=Cc1cc(O)c2[nH]c3ccccc3c2c1 [O-DEMETHYLMURRAYANINE] | > 80% |

Test system: not listed separately
Test: Cytotoxicity against human Raji cells assessed as cell viability at 32 nmol by trypan blue assay
Assay type: cell-based
Conditions: read-out: Activity
How it was run: as §1

| Structure (SMILES) | viability at 32 nmol |
| --- | --- |
| COC(=O)c1ccc2[nH]c3ccccc3c2c1 | 60% |
| C=C(C)C1Cc2c(cc(O)c3[nH]c4ccccc4c23)C(=O)O1 (configuration not stated) [CLAUSAMINE A] | 60% |
| C=C(C)C1Cc2c(cc(OC)c3[nH]c4ccccc4c23)C(=O)O1 (configuration not stated) [CLAUSAMINE B] | 60% |
| COc1cc2c(c3c1[nH]c1ccccc13)CC(C(C)(C)O)OC2=O (configuration not stated) [CLAUSAMINE C] | 60% |
| COC(=O)c1cc(OC)c2[nH]c3ccccc3c2c1CC=C(C)C [CLAUSAMINE] | 60% |
| COC(=O)c1cc(O)c2[nH]c3ccccc3c2c1 [CLAUSINE E] | 60% |
| COC(=O)c1cc(O)c2[nH]c3ccccc3c2c1CC=C(C)C [CLAUSINE F] | 60% |
| COc1cc(C=O)c(CC=C(C)C)c2c1[nH]c1ccccc12 [EKEBERGININE] | 60% |
| O=Cc1cc(O)c2[nH]c3ccccc3c2c1 [O-DEMETHYLMURRAYANINE] | 60% |

Test system: not listed separately
Test: Cytotoxicity against human Raji cells assessed as cell viability at 3.2 nmol by trypan blue assay
Assay type: cell-based
Conditions: read-out: Activity
How it was run: as §1

| Structure (SMILES) | viability at 3.2 nmol |
| --- | --- |
| COC(=O)c1ccc2[nH]c3ccccc3c2c1 | > 80% |
| C=C(C)C1Cc2c(cc(O)c3[nH]c4ccccc4c23)C(=O)O1 (configuration not stated) [CLAUSAMINE A] | > 80% |
| C=C(C)C1Cc2c(cc(OC)c3[nH]c4ccccc4c23)C(=O)O1 (configuration not stated) [CLAUSAMINE B] | > 80% |
| COc1cc2c(c3c1[nH]c1ccccc13)CC(C(C)(C)O)OC2=O (configuration not stated) [CLAUSAMINE C] | > 80% |
| COC(=O)c1cc(OC)c2[nH]c3ccccc3c2c1CC=C(C)C [CLAUSAMINE] | > 80% |
| COC(=O)c1cc(O)c2[nH]c3ccccc3c2c1 [CLAUSINE E] | > 80% |
| COC(=O)c1cc(O)c2[nH]c3ccccc3c2c1CC=C(C)C [CLAUSINE F] | > 80% |
| COc1cc(C=O)c(CC=C(C)C)c2c1[nH]c1ccccc12 [EKEBERGININE] | > 80% |
| O=Cc1cc(O)c2[nH]c3ccccc3c2c1 [O-DEMETHYLMURRAYANINE] | > 80% |

Test system: Raji
Test: Inhibition of 12-O-tetradecanoylphorbol-13-acetate-induced EBV-early antigen activation in human Raji cells assessed as EA activation at 32 nmol relative to 12-O-tetradecanoylphorbol-13-acetate
Assay type: cell-based
Parameters: scale not given: the % may be the effect or the level left
Conditions: human gammaherpesvirus 4
How it was run: as §2

| Structure (SMILES) | Activity |
| --- | --- |
| COC(=O)c1ccc2[nH]c3ccccc3c2c1 | 21.7% |
| C=C(C)C1Cc2c(cc(O)c3[nH]c4ccccc4c23)C(=O)O1 (configuration not stated) [CLAUSAMINE A] | 15.4% |
| C=C(C)C1Cc2c(cc(OC)c3[nH]c4ccccc4c23)C(=O)O1 (configuration not stated) [CLAUSAMINE B] | 18.3% |
| COc1cc2c(c3c1[nH]c1ccccc13)CC(C(C)(C)O)OC2=O (configuration not stated) [CLAUSAMINE C] | 12.4% |
| COC(=O)c1cc(OC)c2[nH]c3ccccc3c2c1CC=C(C)C [CLAUSAMINE] | 18.2% |
| COC(=O)c1cc(O)c2[nH]c3ccccc3c2c1 [CLAUSINE E] | 27.4% |
| COC(=O)c1cc(O)c2[nH]c3ccccc3c2c1CC=C(C)C [CLAUSINE F] | 20.2% |
| COc1cc(C=O)c(CC=C(C)C)c2c1[nH]c1ccccc12 [EKEBERGININE] | 10.5% |
| O=Cc1cc(O)c2[nH]c3ccccc3c2c1 [O-DEMETHYLMURRAYANINE] | 25.2% |
